Laboratory results from ChEMBL document CHEMBL5058577, “EUbOPEN Chemogenomics Library 2 (Multiplex)” (2022).

Test system: U2OS
Experiment: Multiplex assay against U2OS
Assay type: toxicity, cell-based
Settings: human
In short: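 Values for tubulin, mitochondrial-mass and membrane-permeability phenotypes are per cents of cells with healthy nuclei. These cells were identified by CellPathfinder machine-learning gating of live cells that had been stained at seeding with Hoechst33342, BioTracker Green Microtubule Cytoskeleton Dye, MitoTracker Red and Annexin V Alexa Fluor 680 and imaged on a CQ1 microscope at 37°C and 5% CO2 after compound addition. The gating first set Hoechst high-intensity objects apart from normal cells, then split normal cells into healthy, pyknosed or fragmented nuclei, and pyknosed cells into mitotic or apoptotic.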

[1] = 12 h, 1 µM, compound concentration 1 uM, replicate 1
[2] = 12 h, 1 µM, compound concentration 1 uM, replicate 2
[3] = 12 h, 10 µM, compound concentration 10 uM, replicate 1
[4] = 12 h, 10 µM, compound concentration 10 uM, replicate 2
[5] = 24 h, 1 µM, compound concentration 1 uM, replicate 1
[6] = 24 h, 1 µM, compound concentration 1 uM, replicate 2
[7] = 24 h, 10 µM, compound concentration 10 uM, replicate 1
[8] = 24 h, 10 µM, compound concentration 10 uM, replicate 2
[9] = 48 h, 1 µM, compound concentration 1 uM, replicate 1
[10] = 48 h, 1 µM, compound concentration 1 uM, replicate 2
[11] = 48 h, 10 µM, compound concentration 10 uM, replicate 1
[12] = 48 h, 10 µM, compound concentration 10 uM, replicate 2

COc1cccc2c1c(NS(=O)(=O)c1ccc(Cl)s1)nn2Cc1cccc(CNC(=O)C(C)(C)O)c1
Population Apoptotic (%) [1]: 86%
Population Fragmented Nuclei (%) [1]: 23%
Population Healthy Nuclei (%) [1]: 67%
Population Hoechst High Intensity Objects (%) [1]: 3%
Population Membrane Permeable-Phenotype (%) [1]: 4%
Population Mitochondria Different-Phenotype (%) [1]: 1%
Population Mitotic Cells (%) [1]: 13%
Population Normal (%) [1]: 96%
Population Pyknosed Nuclei (%) [1]: 9%
Population Tubulin-Different-Phenotype (%) [1]: 1%
Total Cell Count [1]: 261
Population Apoptotic (%) [2]: 81%
Population Fragmented Nuclei (%) [2]: 29%
Population Healthy Nuclei (%) [2]: 64%
Population Hoechst High Intensity Objects (%) [2]: 6%
Population Membrane Permeable-Phenotype (%) [2]: 7%
Population Mitochondria Different-Phenotype (%) [2]: 3%
Population Mitotic Cells (%) [2]: 18%
Population Normal (%) [2]: 93%
Population Pyknosed Nuclei (%) [2]: 5%
Population Tubulin-Different-Phenotype (%) [2]: 6%
Total Cell Count [2]: 201
Population Apoptotic (%) [3]: 76%
Population Fragmented Nuclei (%) [3]: 26%
Population Healthy Nuclei (%) [3]: 65%
Population Hoechst High Intensity Objects (%) [3]: 1%
Population Membrane Permeable-Phenotype (%) [3]: 6%
Population Mitochondria Different-Phenotype (%) [3]: 2%
Population Mitotic Cells (%) [3]: 23%
Population Normal (%) [3]: 98%
Population Pyknosed Nuclei (%) [3]: 8%
Population Tubulin-Different-Phenotype (%) [3]: 4%
Total Cell Count [3]: 264
Population Apoptotic (%) [4]: 83%
Population Fragmented Nuclei (%) [4]: 25%
Population Healthy Nuclei (%) [4]: 70%
Population Hoechst High Intensity Objects (%) [4]: 5%
Population Membrane Permeable-Phenotype (%) [4]: 8%
Population Mitochondria Different-Phenotype (%) [4]: 3%
Population Mitotic Cells (%) [4]: 16%
Population Normal (%) [4]: 94%
Population Pyknosed Nuclei (%) [4]: 4%
Population Tubulin-Different-Phenotype (%) [4]: 2%
Total Cell Count [4]: 140
Population Apoptotic (%) [5]: 96%
Population Fragmented Nuclei (%) [5]: 20%
Population Healthy Nuclei (%) [5]: 70%
Population Hoechst High Intensity Objects (%) [5]: 1%
Population Membrane Permeable-Phenotype (%) [5]: 5%
Population Mitochondria Different-Phenotype (%) [5]: 1%
Population Mitotic Cells (%) [5]: 3%
Population Normal (%) [5]: 98%
Population Pyknosed Nuclei (%) [5]: 8%
Population Tubulin-Different-Phenotype (%) [5]: 3%
Total Cell Count [5]: 307
Population Apoptotic (%) [6]: 90%
Population Fragmented Nuclei (%) [6]: 28%
Population Healthy Nuclei (%) [6]: 66%
Population Hoechst High Intensity Objects (%) [6]: 5%
Population Membrane Permeable-Phenotype (%) [6]: 8%
Population Mitochondria Different-Phenotype (%) [6]: 3%
Population Mitotic Cells (%) [6]: 9%
Population Normal (%) [6]: 94%
Population Pyknosed Nuclei (%) [6]: 4%
Population Tubulin-Different-Phenotype (%) [6]: 6%
Total Cell Count [6]: 242
Population Apoptotic (%) [7]: 90%
Population Fragmented Nuclei (%) [7]: 25%
Population Healthy Nuclei (%) [7]: 64%
Population Hoechst High Intensity Objects (%) [7]: 1%
Population Membrane Permeable-Phenotype (%) [7]: 5%
Population Mitochondria Different-Phenotype (%) [7]: 3%
Population Mitotic Cells (%) [7]: 10%
Population Normal (%) [7]: 98%
Population Pyknosed Nuclei (%) [7]: 10%
Population Tubulin-Different-Phenotype (%) [7]: 2%
Total Cell Count [7]: 304
Population Apoptotic (%) [8]: 88%
Population Healthy Nuclei (%) [8]: 68%
Population Hoechst High Intensity Objects (%) [8]: 5%
Population Membrane Permeable-Phenotype (%) [8]: 8%
Population Mitochondria Different-Phenotype (%) [8]: 4%
Population Mitotic Cells (%) [8]: 11%
Population Normal (%) [8]: 94%
Population Pyknosed Nuclei (%) [8]: 5%
Total Cell Count [8]: 167
Population Apoptotic (%) [9]: 95%
Population Fragmented Nuclei (%) [9]: 14%
Population Healthy Nuclei (%) [9]: 76%
Population Hoechst High Intensity Objects (%) [9]: 1%
Population Membrane Permeable-Phenotype (%) [9]: 4%
Population Mitochondria Different-Phenotype (%) [9]: 1%
Population Mitotic Cells (%) [9]: 4%
Population Normal (%) [9]: 98%
Population Pyknosed Nuclei (%) [9]: 9%
Population Tubulin-Different-Phenotype (%) [9]: 2%
Total Cell Count [9]: 463
Population Apoptotic (%) [10]: 74%
Population Fragmented Nuclei (%) [10]: 22%
Population Healthy Nuclei (%) [10]: 68%
Population Hoechst High Intensity Objects (%) [10]: 7%
Population Membrane Permeable-Phenotype (%) [10]: 5%
Population Mitochondria Different-Phenotype (%) [10]: 4%
Population Mitotic Cells (%) [10]: 25%
Population Normal (%) [10]: 92%
Population Tubulin-Different-Phenotype (%) [10]: 5%
Total Cell Count [10]: 314
Population Apoptotic (%) [11]: 93%
Population Fragmented Nuclei (%) [11]: 20%
Population Healthy Nuclei (%) [11]: 71%
Population Hoechst High Intensity Objects (%) [11]: 2%
Population Membrane Permeable-Phenotype (%) [11]: 5%
Population Mitochondria Different-Phenotype (%) [11]: 2%
Population Mitotic Cells (%) [11]: 6%
Population Normal (%) [11]: 97%
Population Pyknosed Nuclei (%) [11]: 8%
Population Tubulin-Different-Phenotype (%) [11]: 3%
Total Cell Count [11]: 413
Population Apoptotic (%) [12]: 100%
Population Fragmented Nuclei (%) [12]: 22%
Population Hoechst High Intensity Objects (%) [12]: 3%
Population Mitochondria Different-Phenotype (%) [12]: 3%
Population Mitotic Cells (%) [12]: 0%
Population Normal (%) [12]: 96%
Population Pyknosed Nuclei (%) [12]: 5%
Total Cell Count [12]: 235
